Reference: ChEMBL document CHEMBL1148326, “Chemometric studies on the bactericidal activity of quinolones via an extended VolSurf approach” (2004)

Assays:
Type in all cases: functional
Enterococcus faecalis = assay: Antibacterial activity evaluated against Enterococcus faecalis
Method in brief: (§1)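 MIC against aerobic bacteria, measured at Bayer AG, by standard agar dilution or broth microdilution per NCCLS M7-A5 guidelines. MIC taken as lowest concentration visibly inhibiting growth after in vitro incubation, read when untreated culture growth becomes visible; expressed as log 1/C.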

Escherichia coli = assay: Antibacterial activity was evaluated against Escherichia coli; method in brief: as §1
Pseudomonas aeruginosa = assay: Antibacterial activity was evaluated against Pseudomonas aeruginosa; method in brief: as §1
Staphylococcus aureus = assay: Antibacterial activity was evaluated against Staphylococcus aureus; method in brief: as §1

Row | SMILES | Log 1/C (Enterococcus faecalis) | Log 1/C (Escherichia coli) | Log 1/C (Pseudomonas aeruginosa) | Log 1/C (Staphylococcus aureus)
1 | CN1CCC[C@@H]2CN(c3c(F)cc4c(=O)c(C(=O)O)cn(C5CC5)c4c3Cl)C[C@@H]21 | 6.23 | 7.15 | 5.32 | 6.83
2 | O=C(O)c1cn(C2CC2)c2c(Cl)c(N3C[C@@H]4CCCN[C@@H]4C3)c(F)cc2c1=O | 7.16 | 8.05 | 6.25 | 7.75
3 | CC1=C(C)n2cc(C(=O)O)c(=O)c3c(F)c(F)c(N4CCN(C5CC5)CC4)c(c32)O1 | 4.12 | 4.12 | 3.51 | 4.42
4 | O=C(O)c1c(=O)c2cc(F)c(N3C[C@@H]4CCCN[C@@H]4C3)c3c2n2c(csc12)CS3 | 6.54 | 7.16 | 5.63 | 6.86
5 | O=C(O)c1cn(C(CF)CF)c2cc(N3C[C@@H]4CCCN[C@@H]4C3)c(F)cc2c1=O | 5.01 | 5.61 | 4.11 | 5.01
6 | CN1CCN(c2c(F)cc3c(=O)c(C(=O)O)cn(CF)c3c2F)CC1 | 5.55 | 7.07 | 5.85 | 5.85
7 | O=C(O)c1cn(C2CC2)c2cc(N3CCN(C(CO)(CO)CO)CC3)c(F)cc2c1=O | 4.13 | 5.34 | 3.53 | 4.74
8 | O=C(O)c1cn2c3c(c(N4CCN(C5CC5)CC4)c(F)cc3c1=O)OC1=C2CCC1 | 4.75 | 4.15 | 3.54 | 4.75
9 | COc1c(N2CC3=C(CN(C)CC3)C2)c(F)cc2c(=O)c(C(=O)O)cn(C3CC3)c12 | 6.52 | 6.84 | 5.32 | 6.84
10 | C[C@H]1COc2c(N3C[C@H]4CCCN[C@H]4C3)c(F)cc3c(=O)c(C(=O)O)cn1c23 | 5.89 | 6.19 | 5.29 | 5.89
11 | CN1CCN(c2cc3c(c(Cl)c2F)c(=O)c(C(=O)O)cn3C2CC2)CC1 | 5.88 | 7.1 | 5.28 | 6.48
12 | CC(C)(C)N1CCN(c2cc3c(cc2F)c(=O)c(C(=O)O)cn3C2CC2)CC1 | 5.89 | 7.1 | 5.29 | 6.19
13 | O=C(O)c1cn(C2CC2)c2c(F)c(N3C[C@@H]4CCCN[C@@H]4C3)c(F)cc2c1=O | 6.84 | 8.02 | 6.23 | 7.44
14 | O=C(O)c1cn(C2CCOCC2)c2cc(N3CCNCC3)c(F)cc2c1=O | 4.07 | 3.77 | 3.47 | 4.07
15 | C=CCN1CCN(c2cc3c(cc2F)c(=O)c(C(=O)O)cn3C2CC2)CC1 | 5.61 | 6.82 | 5.31 | 6.21
16 | O=C(O)c1cn(C2CC2)c2cc(N3C(=O)C=CC3=O)c(F)cc2c1=O | 3.43 | 3.43 | 3.43 | 3.43
17 | O=C(O)c1cn(C2CC2)c2cc(N3CCN(c4ncccn4)CC3)c(F)cc2c1=O | 4.71 | 4.41 | 3.5 | 5.01
18 | CSc1cc2c(=O)c(C(=O)O)cn(C3CC3)c2c(SC)c1SC | 3.76 | 4.36 | 3.46 | 4.96
19 | O=C(O)c1cn(C2CC2)c2cc(N3C[C@H]4CCCN[C@H]4C3)c(F)cc2c1=O | 5.91 | 6.82 | 5.61 | 6.21
20 | O=C(O)c1cn(C2CC2)c2cc(N3CCN(C4CC4)CC3)c(F)cc2c1=O | 5.57 | 7.08 | 4.67 | 6.17
21 | CO/N=C/Cn1cc(C(=O)O)c(=O)c2cc(F)c(N3CCN(C)CC3)c(F)c21 | 3.49 | 5.29 | 4.39 | 4.39
22 | O=C(O)c1cn(C2CC2)c2c(Cl)c(N3C[C@H]4CCCN[C@H]4C3)c(F)cc2c1=O | 6.85 | 7.47 | 5.65 | 6.85
23 | CN1CCC[C@H]2CN(c3c(F)cc4c(=O)c(C(=O)O)cn(C5CC5)c4c3Cl)C[C@H]21 | 6.84 | 7.45 | 5.62 | 7.13
24 | C#Cc1c(N2C[C@@H]3CCCN[C@@H]3C2)c(F)cc2c(=O)c(C(=O)O)cn(C3CC3)c12 | 7.7 | 7.7 | 5.9 | 7.7

Row | SMILES | Log 1/C (Enterococcus faecalis) | Log 1/C (Escherichia coli) | Log 1/C (Pseudomonas aeruginosa) | Log 1/C (Staphylococcus aureus)
25 | O=C(O)c1cn(C2CC2)c2c([N+](=O)[O-])c(N3CCOCC3)c(F)cc2c1=O | 4.67 | 5.58 | 3.77 | 5.58
26 | CN1Cc2csc3c(C(=O)O)c(=O)c4cc(F)c(N5CCNCC5)c1c4n23 | 6.49 | 7.11 | 5.89 | 6.81
27 | O=C(O)c1cn(C2C[C@@H]2F)c2c(Cl)c(N3C[C@H]4CCCN[C@H]4C3)ccc2c1=O (some centres not stated) | 6.51 | 7.13 | 5.61 | 6.51
28 | CN1CCN(c2c(F)cc3c(=O)c(C(=O)O)cn4c3c2OC(C(C)(C)C)=C4)CC1 | 4.14 | 4.44 | 3.53 | 3.84
29 | O=C(O)c1cn(C2CC2)c2c(F)c(N3Cc4cccnc4C3)c(F)cc2c1=O | 7.73 | 6.53 | 5.02 | 7.44
30 | CC(C)(C)n1cc(C(=O)O)c(=O)c2cc(F)c(N3CCNCC3)cc21 | 6.44 | 7.06 | 6.14 | 6.44
31 | C[C@H]1COc2c(N3C[C@@H]4CCCN[C@@H]4C3)c(F)cc3c(=O)c(C(=O)O)cn1c23 | 6.19 | 6.8 | 5.59 | 6.19
32 | O=C(O)c1cn(C2CC2)c2cc(N3CCN(c4ccncc4)CC3)c(F)cc2c1=O | 4.71 | 5.91 | 3.5 | 5.61
33 | CC(=O)N1CCC[C@H]2CN(c3c(F)cc4c(=O)c(C(=O)O)cn(C5CC5)c4c3Cl)C[C@H]21 | 5.65 | 5.35 | 3.84 | 5.95
34 | O=C(O)c1cn(C2CC2)c2cc(N3C[C@@H]4CCCN[C@@H]4C3)c(F)cc2c1=O | 6.21 | 7.12 | 5.92 | 7.12
35 | O=C(O)c1cn(C2CC2)c2c(Cl)c(N3CCCCC3)c(F)cc2c1=O | 6.79 | 6.46 | 5.26 | 7.42
36 | O=C(O)c1cn(C2CC2)c2c(F)c(N3C[C@H]4CCCN[C@H]4C3)c(F)cc2c1=O | 6.53 | 7.45 | 5.63 | 6.84
37 | O=C(O)c1cn(C2CC2)c2c(F)c(N3C[C@@H]4OCCN[C@@H]4C3)c(F)c(Br)c2c1=O | 5.37 | 6.58 | 4.47 | 6.27
38 | O=C(O)c1cn2c3c(c(N4CCNCC4)c(F)cc3c1=O)OC=C2COCc1ccccc1 | 4.15 | 3.55 | 3.55 | 4.15
39 | O=C(O)c1cn(C2CC2)c2c(F)c(N3C4CCC3CC4)c(F)cc2c1=O | 5.26 | 5.86 | 4.35 | 5.86
40 | O=C(O)c1cn(-c2ccc(F)cc2F)c2nc(N3C[C@@H]4CCCN[C@@H]4C3)c(F)cc2c1=O | 6 | 7.5 | 5.09 | 6.59
41 | C#CCN1CCN(c2c(F)cc3c(=O)c(C(=O)O)cn(C4CC4)c3c2Cl)CC1 | 5.61 | 6.83 | 5.01 | 6.21
42 | CN1CCN(c2nc3c(cc2Cl)c(=O)c(C(=O)O)cn3C2CC2)CC1 | 4.35 | 6.77 | 4.96 | 4.96
43 | CC1CN(c2c(F)cc3c(=O)c(C(=O)O)cn(C4CC4)c3c2Cl)CC(C)N1 (configuration not stated) | 5.93 | 7.16 | 5.63 | 6.54
44 | N[C@@]12C=CC=CC1CN(c1c(F)cc3c(=O)c(C(=O)O)cn([C@@H]4C[C@@H]4F)c3c1Cl)C2 (some centres not stated) | 7.16 | 8.06 | 6.56 | 8.06
45 | CCOc1c(F)cc2c(=O)c(C(=O)O)cn(C(C)(C)CF)c2c1Cl | 4.05 | 4.35 | 3.45 | 4.95
46 | CO/N=C/Cn1cc(C(=O)O)c(=O)c2cc(F)c(N3C[C@@H]4CCCN(C)[C@@H]4C3)c(F)c21 | 4.42 | 5.62 | 4.42 | 5.62
47 | CNn1cc(C(=O)O)c(=O)c2cc(F)c(N3CCN(C)CC3)cc21 [AMIFLOXACIN] | 4.92 | 6.75 | 5.83 | 5.52
48 | O=C(O)c1cn(C2CC2)c2cc(N3CCNCC3)c(F)cc2c1=O [CIPROFLOXACIN] | 6.16 | 7.66 | 6.77 | 6.16
